According to ChEMBL document CHEMBL3259629, “Discovery and optimization of piperidyl-1,2,3-triazole ureas as potent, selective, and in vivo-active inhibitors of α/β-hydrolase domain containing 6 (ABHD6)” (J Med Chem, 2013):
Activity calls are given as the source filed them. No cut-off for these calls is given here.

What was measured:
[1] = molecular target: T1, Acylamino-acid-releasing enzyme (Mus musculus) (UniProt Q8R146); experiment: Inhibition of FP-rhodamine-labelled recombinant mouse APEH at 1 uM preincubated for 30 mins followed by FP-rhodamine labelling measured after 30 mins by gel-based competitive ABPP assay
T1 sequence (whole entry): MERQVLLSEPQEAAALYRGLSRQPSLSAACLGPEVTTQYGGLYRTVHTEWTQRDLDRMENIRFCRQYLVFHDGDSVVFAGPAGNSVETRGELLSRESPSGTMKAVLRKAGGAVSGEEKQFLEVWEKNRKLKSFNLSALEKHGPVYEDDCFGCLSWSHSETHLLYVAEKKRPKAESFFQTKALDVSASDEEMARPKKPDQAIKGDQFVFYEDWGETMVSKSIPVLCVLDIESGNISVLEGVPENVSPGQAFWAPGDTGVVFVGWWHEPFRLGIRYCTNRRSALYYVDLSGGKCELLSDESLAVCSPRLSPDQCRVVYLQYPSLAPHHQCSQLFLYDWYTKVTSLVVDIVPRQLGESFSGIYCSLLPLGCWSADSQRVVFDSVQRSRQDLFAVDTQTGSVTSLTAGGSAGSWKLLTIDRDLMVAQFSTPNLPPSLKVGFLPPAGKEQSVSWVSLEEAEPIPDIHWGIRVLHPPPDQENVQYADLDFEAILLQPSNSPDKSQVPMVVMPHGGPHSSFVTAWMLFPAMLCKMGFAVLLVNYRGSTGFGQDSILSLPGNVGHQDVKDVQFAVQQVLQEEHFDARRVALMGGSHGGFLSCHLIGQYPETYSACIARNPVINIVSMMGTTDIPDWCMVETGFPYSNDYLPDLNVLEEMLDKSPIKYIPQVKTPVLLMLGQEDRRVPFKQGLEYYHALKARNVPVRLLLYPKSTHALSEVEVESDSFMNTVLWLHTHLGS

[2] = molecular target: T2, Diacylglycerol lipase-beta (Mus musculus) (UniProt Q91WC9); experiment: Inhibition of FP-rhodamine-labelled recombinant mouse DAGLbeta expressed in HEK293T cells at 1 uM preincubated for 30 mins followed by FP-rhodamine labelling measured after 30 mins by gel-based competitive ABPP assay; format: cell-based; details: HEK-293T
T2 sequence (whole entry): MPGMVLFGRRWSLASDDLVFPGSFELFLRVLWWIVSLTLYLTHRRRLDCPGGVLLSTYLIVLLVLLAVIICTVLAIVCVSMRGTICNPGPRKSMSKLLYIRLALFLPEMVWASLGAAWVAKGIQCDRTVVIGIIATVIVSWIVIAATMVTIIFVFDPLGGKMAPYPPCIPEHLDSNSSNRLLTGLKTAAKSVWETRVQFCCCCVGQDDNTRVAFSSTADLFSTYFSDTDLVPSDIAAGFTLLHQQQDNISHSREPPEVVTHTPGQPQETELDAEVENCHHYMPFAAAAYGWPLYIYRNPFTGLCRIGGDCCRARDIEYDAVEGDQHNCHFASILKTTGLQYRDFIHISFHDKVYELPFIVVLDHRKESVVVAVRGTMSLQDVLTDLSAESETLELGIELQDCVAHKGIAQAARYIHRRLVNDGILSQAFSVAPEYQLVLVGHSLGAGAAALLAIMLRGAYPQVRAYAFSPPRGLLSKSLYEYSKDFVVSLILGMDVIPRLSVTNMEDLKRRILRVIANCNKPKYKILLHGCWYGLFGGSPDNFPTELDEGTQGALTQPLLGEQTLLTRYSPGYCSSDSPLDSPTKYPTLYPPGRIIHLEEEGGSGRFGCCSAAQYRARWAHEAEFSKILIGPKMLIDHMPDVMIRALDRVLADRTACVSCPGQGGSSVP
In short: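 Mouse DAGLβ transiently overexpressed in HEK293T. Lysate diluted to 0.3 mg/mL in 50 mM HEPES pH 7.2, 100 mM NaCl, 5 mM CaCl₂, 0.1% Triton X-100, 10% DMSO. Compound preincubated 30 min at 37 °C, then 1 μM probe for 30 min at 37 °C, SDS-PAGE and in-gel fluorescence.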

[3] = molecular target: Acyl-protein thioesterase 1 (Mus musculus) (UniProt P97823); experiment: Inhibition of FP-rhodamine-labelled recombinant mouse LYPLA1 at 10 uM preincubated for 30 mins followed by FP-rhodamine labelling measured after 30 mins by gel-based competitive ABPP assay
Sequence of Acyl-protein thioesterase 1 (Mus musculus) (P97823 whole entry): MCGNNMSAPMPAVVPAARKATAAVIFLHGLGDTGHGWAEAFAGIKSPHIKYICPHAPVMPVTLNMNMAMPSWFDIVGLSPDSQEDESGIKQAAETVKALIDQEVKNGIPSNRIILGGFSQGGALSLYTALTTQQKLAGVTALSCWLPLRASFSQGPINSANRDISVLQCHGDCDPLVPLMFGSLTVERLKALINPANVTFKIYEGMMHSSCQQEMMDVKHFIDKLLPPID

[4] = molecular target: Acyl-protein thioesterase 2 (Mus musculus) (UniProt Q9WTL7); experiment: Inhibition of FP-rhodamine-labelled recombinant mouse LYPLA2 at 1 uM preincubated for 30 mins followed by FP-rhodamine labelling measured after 30 mins by gel-based competitive ABPP assay
Sequence of Acyl-protein thioesterase 2 (Mus musculus) (Q9WTL7 whole entry): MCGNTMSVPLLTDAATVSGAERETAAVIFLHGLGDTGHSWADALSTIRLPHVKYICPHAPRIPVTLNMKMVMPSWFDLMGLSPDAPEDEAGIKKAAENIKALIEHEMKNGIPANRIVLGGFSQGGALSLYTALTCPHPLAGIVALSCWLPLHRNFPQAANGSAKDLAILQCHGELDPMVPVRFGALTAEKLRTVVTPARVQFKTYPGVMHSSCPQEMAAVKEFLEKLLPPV

[5] = molecular target: T1, Acylamino-acid-releasing enzyme (Mus musculus); experiment: Inhibition of FP-rhodamine-labelled recombinant mouse APEH at 10 uM preincubated for 30 mins followed by FP-rhodamine labelling measured after 30 mins by gel-based competitive ABPP assay
[6] = molecular target: T3, Monoacylglycerol lipase ABHD6 (Mus musculus) (UniProt Q8R2Y0); experiment: Inhibition of ABHD6 in FP-rhodamine-labelled mouse brain membrane at 1 nM preincubated for 30 mins followed by FP-rhodamine labelling measured after 30 mins by gel-based competitive ABPP assay; format: tissue-based
T3 sequence (whole entry): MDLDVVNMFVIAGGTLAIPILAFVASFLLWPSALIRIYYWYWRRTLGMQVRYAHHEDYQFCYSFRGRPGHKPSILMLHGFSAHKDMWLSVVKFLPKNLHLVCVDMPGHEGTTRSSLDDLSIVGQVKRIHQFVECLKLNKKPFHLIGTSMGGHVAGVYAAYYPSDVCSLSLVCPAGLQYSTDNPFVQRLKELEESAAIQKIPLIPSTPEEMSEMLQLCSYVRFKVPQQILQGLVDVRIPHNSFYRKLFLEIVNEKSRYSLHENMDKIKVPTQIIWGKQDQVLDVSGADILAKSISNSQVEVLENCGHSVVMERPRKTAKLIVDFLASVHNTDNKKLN
In short: (§1)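 Mouse brain membrane proteome (1 mg/mL) preincubated with compound for 30 min at 37 °C, then labelled with FP-rhodamine or HT-01 (1 μM final) for 30 min at 37 °C. Quenched in SDS loading buffer, run on 10% SDS-PAGE and scanned for in-gel fluorescence. Bands assigned by gel migration.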

[7] = molecular target: T4, Fatty-acid amide hydrolase 1 (Mus musculus) (UniProt O08914); experiment: Inhibition of mouse brain FAAH at 10 uM after 30 mins by FP-rhodamine ABPP-based SDS-PAGE analysis relative to control
T4 sequence (whole entry): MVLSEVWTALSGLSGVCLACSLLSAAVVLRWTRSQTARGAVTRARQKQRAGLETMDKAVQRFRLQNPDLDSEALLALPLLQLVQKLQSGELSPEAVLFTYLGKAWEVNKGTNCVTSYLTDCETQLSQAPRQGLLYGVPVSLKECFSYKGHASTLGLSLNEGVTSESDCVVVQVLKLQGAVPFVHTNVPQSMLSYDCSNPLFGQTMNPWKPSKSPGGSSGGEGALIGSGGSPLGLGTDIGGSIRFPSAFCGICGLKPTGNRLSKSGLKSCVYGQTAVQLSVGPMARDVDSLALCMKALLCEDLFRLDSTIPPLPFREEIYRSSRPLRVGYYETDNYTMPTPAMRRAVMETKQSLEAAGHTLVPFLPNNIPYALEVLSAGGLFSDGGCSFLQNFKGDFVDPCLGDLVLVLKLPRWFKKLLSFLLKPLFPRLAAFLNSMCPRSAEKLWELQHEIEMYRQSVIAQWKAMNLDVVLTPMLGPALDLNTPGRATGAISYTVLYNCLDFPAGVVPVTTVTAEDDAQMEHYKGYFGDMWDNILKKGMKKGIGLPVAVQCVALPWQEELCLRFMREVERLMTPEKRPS

[8] = molecular target: T3, Monoacylglycerol lipase ABHD6 (Mus musculus); experiment: Inhibition of ABHD6 in FP-rhodamine-labelled mouse brain membrane at 10 nM preincubated for 30 mins followed by FP-rhodamine labelling measured after 30 mins by gel-based competitive ABPP assay; format: tissue-based; in short: as §1
[9] = molecular target: Acyl-protein thioesterase 2 (Mus musculus) (UniProt Q9WTL7); experiment: Inhibition of FP-rhodamine-labelled recombinant mouse LYPLA2 at 10 uM preincubated for 30 mins followed by FP-rhodamine labelling measured after 30 mins by gel-based competitive ABPP assay
[10] = molecular target: Acyl-protein thioesterase 1 (Mus musculus) (UniProt P97823); experiment: Inhibition of FP-rhodamine-labelled recombinant mouse LYPLA1 at 1 uM preincubated for 30 mins followed by FP-rhodamine labelling measured after 30 mins by gel-based competitive ABPP assay

## O=C(O)c1cccc(-c2ccc(-c3cn(C(=O)N4CCCCC4c4ccccc4)nn3)cc2)c1 (racemic)
[1]
  inhibition: Active
[2]
  inhibition: 6%
[3]
  inhibition: Active
[4]
  inhibition: Active
[5]
  inhibition: Active
[6]
  inhibition: 36%
[7]
  inhibition: Active
[8]
  inhibition: 100%
[9]
  inhibition: Active
[10]
  inhibition: Active
